Values after ≈ are worked out from the molar mass of the structure shown. Active and inactive are the calls of the source. The calls are words filed in the database; no cut-off is given here.
Columns and labels:
[1] = test system: Staphylococcus epidermidis; assay: Antibacterial activity against Staphylococcus epidermidis CIP 105777; format: functional
Escherichia coli [2] = assay: Antibacterial activity against Escherichia coli tolC CGSC 5633; format: functional
Staphylococcus aureus [3] = assay: Antibacterial activity against Staphylococcus aureus CIP 76.25; format: functional
Escherichia coli [4] = assay: Inhibition of RNA polymerase sigma-70 transcription in Escherichia coli at 10 uM; format: functional
CHO = assay: Cytotoxicity against CHO cells; format: cell-based, Cricetulus griseus; conditions: chinese hamster
Outline: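 CHO cells grown in RPMI with 5% fetal calf serum, then exposed to compounds 24 h at 37 °C without serum. MTT added at 300 µg/mL final, 3 h at 37 °C dark; acidified isopropanol added, 1 h at room temperature; OD at 595 nm.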

Staphylococcus aureus [5] = assay: Antibacterial activity against multidrug resistant Staphylococcus aureus 49589; format: functional
Outline: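 Broth microdilution MIC following CLSI. Compounds were predissolved in DMSO and tested as serial 2-fold dilutions at final 100 to 0.4 µg/mL. Inoculum was 5 × 10⁵ CFU/mL, and plates were read after 18 h at 37 °C.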

[6] = test system: Staphylococcus epidermidis; assay: Antibacterial activity against Staphylococcus epidermidis RP62A; format: functional
[7] = test system: Staphylococcus epidermidis; assay: Antibacterial activity against Staphylococcus epidermidis 40004; format: functional
[8] = test system: Staphylococcus epidermidis; assay: Antibacterial activity against Staphylococcus epidermidis 48155; format: functional
Streptococcus pneumoniae = assay: Antibacterial activity against Streptococcus pneumoniae CIP 103566; format: functional
Clostridioides difficile = assay: Antibacterial activity against Clostridium difficile DSM 1296; format: functional
Bacillus anthracis = assay: Antibacterial activity against Bacillus anthracis 9131; format: functional
[9] = test system: Staphylococcus epidermidis; assay: Antibacterial activity against Staphylococcus epidermidis RP62A biofilms assessed as bacterial count per well at 8 times MIC after 24 hrs; format: functional
Outline: (§1)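 Biofilms from 10⁷ CFU/mL inoculum in MHB grown 24 h at 37 °C, rinsed, then exposed 24 h at 37 °C without shaking in MHB to compound at 8× MIC. Washed, DMSO-lysed, ATP bioluminescence read (luciferase/D-luciferin buffer, pH 7.25). Strain-specific luminescence-to-Log₁₀ CFU/well equations used; triplicate.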

[10] = test system: Staphylococcus epidermidis; assay: Antibacterial activity against Staphylococcus epidermidis 40004 biofilms assessed as bacterial count per well at 8 times MIC after 24 hrs; format: functional; outline: as §1
[11] = test system: Staphylococcus epidermidis; assay: Antibacterial activity against Staphylococcus epidermidis 48155 biofilms assessed as bacterial count per well at 8 times MIC after 24 hrs; format: functional; outline: as §1
Albumin = Albumin (Homo sapiens, UniProt P02768); assay: Binding affinity to HSA by SPR method; format: ADME; conditions: isolated protein
Outline: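 SPR at 25 °C; HSA amine-coupled on CM5 chip (9000–11 000 RU). Compounds at 50 µM in PBS with 5% DMSO, 30 µL/min, duplicate 60 s injections over HSA and reference surfaces. Double referencing with buffer blanks; DMSO bulk correction from calibration curve (4.5–5.8% DMSO).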

Escherichia coli [12] = assay: Antibacterial activity against Escherichia coli tolC CGSC 5633 in presence of 1% HSA; format: functional, organism-based
[13] = Inhibition of Escherichia coli RNA polymerase sigma-70 factor

Sequence of Albumin (P02768 whole entry): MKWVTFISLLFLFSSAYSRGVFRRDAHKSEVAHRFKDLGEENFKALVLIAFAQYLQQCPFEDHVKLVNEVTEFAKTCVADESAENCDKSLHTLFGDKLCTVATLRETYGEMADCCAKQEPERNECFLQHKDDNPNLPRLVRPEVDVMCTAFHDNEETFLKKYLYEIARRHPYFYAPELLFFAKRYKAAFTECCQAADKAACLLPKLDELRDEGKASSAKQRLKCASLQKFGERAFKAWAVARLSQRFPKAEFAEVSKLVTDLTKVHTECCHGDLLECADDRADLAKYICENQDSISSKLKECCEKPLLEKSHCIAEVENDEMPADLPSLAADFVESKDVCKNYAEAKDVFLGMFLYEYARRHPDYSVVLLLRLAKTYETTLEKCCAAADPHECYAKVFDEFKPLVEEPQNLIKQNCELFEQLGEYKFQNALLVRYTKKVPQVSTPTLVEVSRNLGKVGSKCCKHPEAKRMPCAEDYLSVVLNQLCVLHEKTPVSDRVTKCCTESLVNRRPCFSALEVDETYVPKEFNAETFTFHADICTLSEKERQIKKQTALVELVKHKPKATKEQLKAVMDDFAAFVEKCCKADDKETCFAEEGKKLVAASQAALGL

Row | Compound | MIC [1] [µg/mL] | MIC (Escherichia coli [2]) [µg/mL] | MIC (Staphylococcus aureus [3]) [µg/mL] | inhibition at 10 µM (Escherichia coli [4]) [%] | Activity (CHO) | MIC (Staphylococcus aureus [5]) [µg/mL] | MIC [6] [µg/mL] | MIC [7] [µg/mL] | MIC [8] [µg/mL] | MIC (Streptococcus pneumoniae) [µg/mL] | MIC (Clostridioides difficile) [µg/mL] | MIC (Bacillus anthracis) [µg/mL] | log10CFU/ml [9] | log10CFU/ml [10] | log10CFU/ml [11] | Activity (Albumin) | Activity (Escherichia coli [12]) | IC50 [13] [µM]
1 | C=CCN1C(=O)/C(=C/c2cc(C)n(-c3cccc(C(=O)O)c3)c2C)SC1=S | 25 (≈ 62.7 µM) | 50 (≈ 125 µM) | 50 (≈ 125 µM) | 100 | >= 100 ug ml-1 | 25 (≈ 62.7 µM) | 25 (≈ 62.7 µM) | 50 (≈ 125 µM) | 25 (≈ 62.7 µM) | 25 (≈ 62.7 µM) | 6.25 (≈ 15.7 µM) | 6.25 (≈ 15.7 µM) | 2.8 | 2.3 | 1.8 | – | – | –
2 | C=CCN1C(=O)/C(=C/c2ccc(-c3cccc(C(=O)O)c3)o2)SC1=S | 3.13 (≈ 8.43 µM) | 6.25 (≈ 16.8 µM) | 12.5 (≈ 33.7 µM) | 97 | >= 100 ug ml-1 | 25 (≈ 67.3 µM) | 12.5 (≈ 33.7 µM) | 25 (≈ 67.3 µM) | 25 (≈ 67.3 µM) | 50 (≈ 135 µM) | 12.5 (≈ 33.7 µM) | 6.25 (≈ 16.8 µM) | – | – | – | Active | inactive | –
3 | C=CCN1C(=O)/C(=C/c2ccc(-c3ccc(C(=O)O)cc3)o2)SC1=S | 3.13 (≈ 8.43 µM) | 12.5 (≈ 33.7 µM) | ≥ 100 | 98 | >= 100 ug ml-1 | ≥ 100 | 3.13 (≈ 8.43 µM) | 6.25 (≈ 16.8 µM) | 3.13 (≈ 8.43 µM) | ≥ 100 | ≥ 100 | 3.13 (≈ 8.43 µM) | – | – | – | Active | inactive | –
4 | C=CCN1C(=O)/C(=C/c2ccc(-c3ccc(C(=O)O)c(Cl)c3)o2)SC1=S | 6.25 (≈ 15.4 µM) | 25 (≈ 61.6 µM) | 50 (≈ 123 µM) | 100 | >= 100 ug ml-1 | 50 (≈ 123 µM) | 6.25 (≈ 15.4 µM) | 6.25 (≈ 15.4 µM) | 12.5 (≈ 30.8 µM) | 12.5 (≈ 30.8 µM) | 12.5 (≈ 30.8 µM) | 3.13 (≈ 7.71 µM) | – | – | – | Active | inactive | –
5 | C=CCN1C(=O)/C(=C/c2cc(C)n(CC)c2C)SC1=S | ≥ 100 | ≥ 100 | – | 5 | – | – | – | – | – | – | – | – | – | – | – | – | – | ≥ 100
6 | C=CCN1C(=O)/C(=C/c2ccc(-c3ccc(CCC(=O)O)cc3)o2)SC1=S | 25 (≈ 62.6 µM) | 12.5 (≈ 31.3 µM) | 25 (≈ 62.6 µM) | 68 | >= 100 ug ml-1 | 25 (≈ 62.6 µM) | 25 (≈ 62.6 µM) | 25 (≈ 62.6 µM) | 12.5 (≈ 31.3 µM) | ≥ 100 | 50 (≈ 125 µM) | 12.5 (≈ 31.3 µM) | – | – | – | Active | inactive | –

From ChEMBL document CHEMBL1148734, “Structure-activity relationships of phenyl-furanyl-rhodanines as inhibitors of RNA polymerase with antibacterial activity on biofilms” (J Med Chem, 2007)
